ChEMBL document CHEMBL1122704, “Syntheses and anthelmintic activity of alkyl 5(6)-(substituted-carbamoyl)- and 5(6)-(disubstituted-carbamoyl)benzimidazole-2-carbamates and related compounds” (1984)
Calls of active or inactive are those of the source. The rule behind the calls is not given here.

Columns and labels:
Rattus norvegicus [1] = test: Compound was evaluated for the biological activity against Hymenolepsis nana (rats) at the 250 mg/kg; insignificant activity; format: functional, organism-based; set-up: dose 250 mg/kg
Method in brief: (§1)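 Male rats (25–35 g) infected orally with 200 viable eggs. Infection confirmed by ovoscopic examination on days 17–20 postinoculation. Positive rats dosed orally on day 20 ± 1, initially 250 mg/kg × 1, then lower doses for dose–response. Method of Steward.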

Ancylostoma ceylanicum = test: Compound was evaluated for the biological activity against Ancylostoma ceylanicum in hamsters at the 250 mg/kg; format: functional
Method in brief: (§2)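 Hamsters of either sex (40–60 g) infected orally with 60 third-stage larvae. Test compound given orally as a single dose on day 20 ± 1 postinfection, starting at 250 mg/kg × 1. Lower doses were used for active compounds to establish dose–response. Method of Ray et al. as modified locally.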

[2] = tested on: Nippostrongylus brasiliensis; test: (§3) Anti-nematode activity against Nippostrongylus brasiliensis in rats at 250 mg/kg; Insignificant activity.; format: functional
Rattus norvegicus [3] = test: Compound was evaluated for the biological activity against Hymenolepsis nana (rats) at the 200 mg/kg; format: functional; method in brief: as §1
Cricetinae gen. sp. [4] = test: Compound was evaluated for the biological activity against Ancylostoma ceylanicum in hamsters at the 250 mg/kg; insignificant activity; format: functional, organism-based; set-up: dose 250 mg/kg; settings: Cricetulus griseus; method in brief: as §2
[5] = as §3; format: functional
Cricetinae gen. sp. [6] = test: Compound was evaluated for the biological activity against Ancylostoma ceylanicum in hamsters at the 100 mg/kg; format: functional, Cricetulus griseus; method in brief: as §2
Rattus norvegicus [7] = test: Compound was evaluated for the biological activity against Hymenolepsis nana (rats) at the 250 mg/kg; format: functional; method in brief: as §1
Cricetinae gen. sp. [8] = test: Compound was evaluated for the biological activity against Ancylostoma ceylanicum in hamsters at the 50 mg/kg; format: functional, Cricetulus griseus; method in brief: as §2
Rattus norvegicus [9] = test: Compound was evaluated for the biological activity against Hymenolepsis nana (rats) at the 100-50 mg/kg; format: functional; method in brief: as §1
Cricetinae gen. sp. [10] = test: Compound was evaluated for the biological activity against Ancylostoma ceylanicum in hamsters at the 3.12 mg/kg; format: functional, Cricetulus griseus; method in brief: as §2
Canis familiaris [11] = test: Efficiency against Ancylostoma ceylanicum (hookworm) in dog at the 10 x 3 mg/kg; format: functional, Canis lupus familiaris
Cricetinae gen. sp. [12] = test: Compound was evaluated for the biological activity against Ancylostoma ceylanicum in hamsters at the 100-6.25 mg/kg; format: functional, Cricetulus griseus; method in brief: as §2
Canis familiaris (dog) [13] = test: Efficiency against Toxocara species. (Ascaris) in dog at the 25 x 3 mg/kg
Rattus norvegicus [14] = test: Compound was evaluated for the biological activity against Nippostrongylus brasiliensis in rats at the 25 mg/kg; format: functional
Method in brief: (§4)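 Male rats (25–40 g) inoculated subcutaneously with 500 larvae taken from 6–8-day-old fecal culture. Compounds given orally on day 9 postinfection at 250 mg/kg × 3, with lower doses as follow-up for active compounds. Steward technique as modified by Katiyar and Sen.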

Rattus norvegicus [15] = test: Efficiency against L carinii (filarid worm) in cotton (against microfilariae and inactive against adults) rat at 100 x 5 mg/kg (po); format: functional
Felis catus [16] = test: Efficiency against Ancylostoma tubaeformis (hookworm) in cat at the 25 x 3 mg/kg; format: functional
Rattus norvegicus [17] = test: Efficiency against L carinii (filarid worm) in cotton (on microfilariae) rat at the 30 x 5 mg/kg (ip); format: functional
Rattus norvegicus [18] = test: Efficiency against L carinii (filarid worm) in cotton (against adults) rat at the 30 x 5 mg/kg (ip); format: functional
Rattus norvegicus [19] = test: Compound was evaluated for the biological activity against Nippostrongylus brasiliensis in rats at the 250 mg/kg; format: functional; method in brief: as §4
Mus musculus = test: Efficiency against Syphacia obvelata (pinworm) in mouse at the 12.5 x 3 mg/kg; format: functional
Method in brief: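 Adult mice of both sexes (20–30 g) with pinworm infection, assessed by Standon's method. Oral dosing started at 25 mg/kg × 3, followed by lower doses for active compounds. Mebendazole at 50 mg/kg × 3 served as positive control.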

Felis catus [20] = test: Efficiency against Ancylostoma tubaeformis (hookworm) in cat at the 10 x 3 mg/kg; inactive; format: functional, organism-based; set-up: dose 3 mg/kg; settings: at 3 mg/kg
Canis familiaris (dog) [21] = test: Efficiency against Taenia species. (tapeworm) in dog at the 25 x 3 mg/kg; inactive; settings: at 3 mg/kg
Rattus norvegicus [22] = test: Efficiency against L carinii (filarid worm) in cotton (against both microfilariae and adults) rat at the 50 x 5 mg/kg (po); inactive; format: functional, organism-based; set-up: dose 5 mg/kg; settings: at 5 mg/kg
Canis familiaris [23] = test: Efficiency against Ancylostoma ceylanicum (hookworm) in dog at the 25 x 3 mg/kg; format: functional, Canis lupus familiaris
Rattus norvegicus [24] = test: Efficiency against L carinii (filarid worm) in cotton (on adults) rat at the 30 x 5 mg/kg (ip); format: functional
Rattus norvegicus [25] = test: Compound was evaluated for the biological activity against Hymenolepsis nana (rats) at the 25 mg/kg; format: functional; method in brief: as §1
Rattus norvegicus [26] = test: Efficiency against L carinii (filarid worm) in cotton (against both microfilariae and adults) rat at the 10 x 5 mg/kg (ip); inactive; format: functional, organism-based; set-up: dose 5 mg/kg; settings: at 5 mg/kg
Rattus norvegicus [27] = test: Compound was evaluated for the biological activity against Nippostrongylus brasiliensis in rats at the 100-50 mg/kg; format: functional; method in brief: as §4
Rattus norvegicus [28] = test: Compound was evaluated for the biological activity against Hymenolepsis nana (rats) at the 50 mg/kg; format: functional; method in brief: as §1
Rattus norvegicus [29] = test: Compound was evaluated for the biological activity against Nippostrongylus brasiliensis (rats) at the 100 mg/kg; format: functional; method in brief: as §4
Cricetinae gen. sp. [30] = test: Compound was evaluated for the biological activity against Ancylostoma ceylanicum (hamsters and dogs) at the 50 mg/kg; format: functional, Cricetulus griseus
Cricetinae gen. sp. [31] = test: Compound was evaluated for the biological activity against Ancylostoma ceylanicum in hamsters at the 100 mg/kg; insignificant activity; format: functional, organism-based; set-up: dose 100 mg/kg; settings: Cricetulus griseus; method in brief: as §2
Rattus norvegicus [32] = test: Compound was evaluated for the biological activity against Hymenolepsis nana (rats) at the 100 mg/kg; format: functional; method in brief: as §1
Rattus norvegicus [33] = test: Compound was evaluated for the biological activity against Hymenolepsis nana (rats) aat the 250 mg/kg; format: functional; method in brief: as §1
Rattus norvegicus [34] = test: Compound was evaluated for the biological activity against Hymenolepsis nana (rats)at the 250 mg/kg; insignificant activity; format: functional, organism-based; set-up: dose 250 mg/kg; method in brief: as §1

Structure (SMILES)	Activity (Rattus norvegicus [1])	Activity (Ancylostoma ceylanicum)	Activity [2]	Activity (Rattus norvegicus [7])	other results
COC(=O)Nc1nc2cc(C(=O)NCCNC(=O)c3ccc4[nH]c(NC(=O)OC)nc4c3)ccc2[nH]1	inactive	50%	inactive		
CCCCCCCCNC(=O)c1ccc2[nH]c(NC(=O)OC)nc2c1		100%	inactive		Activity (Rattus norvegicus [3]): 100%
CCOC(=O)Nc1nc2cc(C(=O)NCCc3ccc(OC)c(OC)c3)ccc2[nH]1	inactive				
COC(=O)Nc1nc2cc(C(=O)Nc3nc4ccc(OC)cc4s3)ccc2[nH]1	inactive				Activity (Cricetinae gen. sp. [4]): inactive; Activity [5]: 86.6%
COC(=O)Nc1nc2cc(C(=O)Nc3ccncc3)ccc2[nH]1	inactive	75%	inactive		
COC(=O)Nc1nc2cc(C(=O)Nc3ccccn3)ccc2[nH]1	inactive	95%	inactive		
COC(=O)Nc1nc2cc(C(=O)Nc3cccc(C)n3)ccc2[nH]1		100%	inactive	100%	Activity (Cricetinae gen. sp. [6]): 100%; Activity (Cricetinae gen. sp. [8]): 92.5%
COC(=O)Nc1nc2cc(C(=O)N3CCN(c4ccccn4)CC3)ccc2[nH]1		100%		100%	Activity (Rattus norvegicus [9]): 100%; Activity (Cricetinae gen. sp. [10]): 88%; Efficiency (Canis familiaris [11]): 100%; Activity (Cricetinae gen. sp. [12]): 100%; Efficiency (Canis familiaris (dog) [13]): 100%; Activity (Rattus norvegicus [14]): 60%; Efficiency (Rattus norvegicus [15]): 94.8%; Efficiency (Felis catus [16]): 100%; Efficiency (Rattus norvegicus [17]): 97%; Efficiency (Rattus norvegicus [18]): 100%; Activity (Rattus norvegicus [19]): 100%; Efficiency (Mus musculus): 100%; Efficiency (Felis catus [20]): inactive; Efficiency (Canis familiaris (dog) [21]): inactive; Efficiency (Rattus norvegicus [22]): inactive; Efficiency (Canis familiaris [23]): 100%; Efficiency (Rattus norvegicus [24]): 100%; Activity (Rattus norvegicus [25]): 100%; Efficiency (Rattus norvegicus [26]): inactive; Activity (Rattus norvegicus [27]): 100%
COC(=O)Nc1nc2cc(C(=O)N(C(C)C)C(C)C)ccc2[nH]1		100%		100%	Activity (Cricetinae gen. sp. [6]): 100%; Activity (Rattus norvegicus [19]): 100%; Activity (Rattus norvegicus [28]): 100%; Activity (Rattus norvegicus [29]): 100%; Activity (Cricetinae gen. sp. [30]): 88.8%
COC(=O)Nc1nc2cc(C(=O)NC3=NCCS3)ccc2[nH]1		100%	inactive	100%	Activity (Cricetinae gen. sp. [8]): 55.5%; Activity (Cricetinae gen. sp. [31]): inactive
CCOC(=O)Nc1nc2cc(C(=O)Nc3ccccc3)ccc2[nH]1	inactive	50%	inactive		
CCN(CC)C(=O)c1ccc2[nH]c(NC(=O)OC)nc2c1		100%		100%	Activity (Rattus norvegicus [19]): 100%
COC(=O)Nc1nc2cc(C(=O)Nc3ncc(C)s3)ccc2[nH]1		100%	inactive	100%	Activity (Rattus norvegicus [32]): 100%
COC(=O)Nc1nc2cc(NC(=O)c3ccc(C(=O)Nc4ccc5[nH]c(NC(=O)OC)nc5c4)cc3)ccc2[nH]1	inactive	100%	inactive		Activity (Cricetinae gen. sp. [8]): 66.6%
COC(=O)Nc1nc2cc(C(=O)N3CCOCC3)ccc2[nH]1		100%		100%	Activity (Cricetinae gen. sp. [10]): 83%; Activity (Cricetinae gen. sp. [12]): 100%; Activity (Rattus norvegicus [14]): 50%; Activity (Rattus norvegicus [19]): 100%; Activity (Rattus norvegicus [32]): 100%; Activity (Rattus norvegicus [28]): 100%; Activity (Rattus norvegicus [27]): 100%
COC(=O)Nc1nc2cc(C(=O)N3CCN(c4ccccc4)CC3)ccc2[nH]1		100%			Activity (Cricetinae gen. sp. [10]): 77%; Activity (Cricetinae gen. sp. [12]): 100%; Activity (Rattus norvegicus [14]): 86.6%; Activity (Rattus norvegicus [19]): 100%; Activity (Rattus norvegicus [32]): 100%; Activity (Rattus norvegicus [28]): 100%; Activity (Rattus norvegicus [33]): 100%; Activity (Rattus norvegicus [27]): 100%
COC(=O)Nc1nc2cc(C(=O)NC3CCCCC3)ccc2[nH]1	inactive	100%			Activity (Rattus norvegicus [19]): 63.2%
COC(=O)Nc1nc2cc(C(=O)N3CCCCC3)ccc2[nH]1		100%			Activity (Rattus norvegicus [34]): inactive
COC(=O)Nc1nc2cc(C(=O)NCCc3ccc(NC(=O)c4ccc5[nH]c(NC(=O)OC)nc5c4)cc3)ccc2[nH]1	inactive	50%	inactive		
CCCCNC(=O)c1ccc2[nH]c(NC(=O)OC)nc2c1		100%	inactive	100%	
COC(=O)Nc1nc2cc(C(=O)Nc3ccccc3)ccc2[nH]1		87%	inactive		
COC(=O)Nc1nc2cc(C(=O)Nc3ccc(F)cc3)ccc2[nH]1		100%	inactive	100%	
CCCN(CCC)C(=O)c1ccc2[nH]c(NC(=O)OC)nc2c1		100%	inactive	100%	Activity (Cricetinae gen. sp. [6]): 75%; Activity (Rattus norvegicus [32]): 100%
CNC(=O)c1ccc2[nH]c(NC(=O)OC)nc2c1		95%	inactive	100%	
COC(=O)Nc1nc2cc(C(=O)Nc3ccc(Sc4ccc(NC(=O)c5ccc6[nH]c(NC(=O)OC)nc6c5)cc4)cc3)ccc2[nH]1	inactive	48.2%	inactive		
COC(=O)Nc1nc2cc(C(=O)Nc3nccs3)ccc2[nH]1	inactive		inactive		Activity (Cricetinae gen. sp. [4]): inactive
COC(=O)Nc1nc2cc(C(=O)Nc3ccc(S(=O)(=O)c4ccc(NC(=O)c5ccc6[nH]c(NC(=O)OC)nc6c5)cc4)cc3)ccc2[nH]1	inactive	48.2%	inactive		
